The record followed here is PubChem BioAssay.

Active and inactive are the calls of the source.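 Rule for the calls, unless noted: active = mean duplicate activation above the buffer control mean plus 5 SD of those controls; inactive = the rest.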

A short description of experiment [1]: nonspecific flux increase, KCNQ1-free cells – parental CHO cells, counter-screen for KCNQ1 potentiator project (AID 493006;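 active = duplicate-averaged activation above buffer control mean plus 5 SD of those controls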). The conditions noted are these: parental CHO-K1 cells, FluxOR thallium flux, at 10 µM; active compounds read high. The procedure, abridged: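 Test system: parental CHO-K1 cells, FluxOR dye-loaded / Probe or stimulus: potassium plus thallium depolarizing stimulus, 5x stock 12.5 mM K2SO4, Tl2SO4 / Timing: overnight 37 °C plating, 90 min dye, 20 min dark compound / Measured by: kinetic thallium-flux fluorescence / Read-out: max-minus-min fluorescence over baseline, percent of buffer-to-R-L3 span / Benchmarks: buffer and R-L3 controls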

Experiment [2] addresses Potassium voltage-gated channel subfamily KQT member 1 (Homo sapiens) (UniProt P51787). In words: enhancement of KCNQ1 channel thallium flux – FluxOR thallium flux, CHO cells, duplicates, confirmation (AID 493007;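 active = potentiation averaged over duplicate wells exceeding buffer-only control mean by more than 3 SD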;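 for outcome: cells depolarized by a potassium plus thallium sulfate stimulus after compound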;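 for potentiation: 0% = buffer-only wells and 100% = R-L3 activator control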). The conditions noted are these: KCNQ1 cell line, FluxOR thallium flux fluorescence, at 10 µM; active compounds read high, % of reference activator effect, buffer zero. The procedure, abridged: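 Assay system: CHO cells carrying KCNQ1 | Controls: Buffer and R-L3 controls | Schedule: FluxOR dye loading 90 min, compound exposure 20 min, room temperature | Read-out: Baseline-normalized fluorescence change, percent of buffer-to-R-L3 range | Replicates: Each compound tested in duplicate | Technique: Kinetic thallium influx fluorescence with FluxOR dye, 10 s baseline, 110 s post-stimulus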

In experiment [3] the target is Potassium voltage-gated channel subfamily KQT member 2 (Rattus norvegicus) (UniProt O88943). In words: KCNQ2 thallium flux enhancement – KCNQ2-CHO-K1 cells, selectivity assay for KCNQ1 potentiator project (AID 493009;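 active = mean duplicate potentiation above the buffer control mean plus 5 SD of buffer wells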;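 note: assay conditions were tuned for KCNQ1 rather than KCNQ2 modulators; signal is max minus min fluorescence divided by baseline after thallium stimulus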). To be noted: FluxOR thallium flux fluorescence, at 10 µM; active compounds read high, scaled: buffer 0, activator control 100.
Experiment [4] addresses Potassium voltage-gated channel subfamily KQT member 1 (Homo sapiens) (UniProt P51787). In words: KCNQ1 activators by electrophysiology – IonWorks patch clamp, KCNQ1-CHO cells, orthogonal assay for KCNQ1 potentiator project, confirmation (AID 493184;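 active = current rise at least 3 SD above the untreated control mean in each of two repeat wells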). The conditions noted are these: automated patch clamp current, at 10 µM; active compounds read high. The procedure, abridged: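 Material: KCNQ1-expressing CHO cells; doses: 10 µM final, single point; probe or stimulus: voltage step from -90 mV holding to +40 mV, 2,000 ms; signal: automated voltage clamp, amphotericin B perforated patch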

Experiment [5] addresses Potassium voltage-gated channel subfamily E member 1 (Homo sapiens) + Potassium voltage-gated channel subfamily KQT member 1 (Homo sapiens) (UniProt P15382+P51787). Put plainly: KCNQ1-E1 channel activation – thallium flux, CHO-K1 KCNQ1/E1 cells, selectivity assay for KCNQ1 potentiator project, confirmation (AID 493186).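 For activation: 0% = assay buffer control and 100% = R-L3 activator control.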 The conditions noted are these: FluxOR thallium flux, at 10 µM; active compounds read high. The method, boiled down:
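Test system: CHO-K1 cells with KCNQ1/E1. Times: 90-min dye loading then 20-min compound exposure, both at room temperature. Measured by: kinetic FluxOR thallium-flux fluorescence, 10 s baseline plus 110 s after stimulus. Repeats: duplicate wells per compound.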

Sequence of Potassium voltage-gated channel subfamily KQT member 2 (Rattus norvegicus) (O88943 whole entry, looked up): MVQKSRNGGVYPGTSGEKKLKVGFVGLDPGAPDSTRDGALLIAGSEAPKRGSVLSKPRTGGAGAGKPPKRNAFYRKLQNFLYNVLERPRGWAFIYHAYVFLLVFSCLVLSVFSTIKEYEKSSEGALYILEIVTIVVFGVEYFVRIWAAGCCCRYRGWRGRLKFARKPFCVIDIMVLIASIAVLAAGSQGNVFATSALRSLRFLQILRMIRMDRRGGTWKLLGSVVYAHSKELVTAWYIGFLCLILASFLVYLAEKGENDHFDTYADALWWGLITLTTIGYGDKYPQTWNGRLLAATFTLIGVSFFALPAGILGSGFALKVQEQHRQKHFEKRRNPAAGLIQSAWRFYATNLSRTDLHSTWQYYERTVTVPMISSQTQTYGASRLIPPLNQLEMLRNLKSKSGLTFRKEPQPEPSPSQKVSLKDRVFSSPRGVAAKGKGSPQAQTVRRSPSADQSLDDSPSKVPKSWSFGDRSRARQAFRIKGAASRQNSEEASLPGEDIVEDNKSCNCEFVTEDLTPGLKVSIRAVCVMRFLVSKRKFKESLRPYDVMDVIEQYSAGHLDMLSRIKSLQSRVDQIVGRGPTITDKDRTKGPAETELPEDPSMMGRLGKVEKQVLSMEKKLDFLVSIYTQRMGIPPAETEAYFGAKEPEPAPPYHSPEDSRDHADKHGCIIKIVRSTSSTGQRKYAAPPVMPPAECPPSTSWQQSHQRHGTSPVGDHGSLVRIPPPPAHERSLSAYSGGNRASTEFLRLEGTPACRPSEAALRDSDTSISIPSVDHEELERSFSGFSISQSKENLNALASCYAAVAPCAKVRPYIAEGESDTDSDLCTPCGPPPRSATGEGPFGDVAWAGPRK
Sequence of Potassium voltage-gated channel subfamily KQT member 1 (Homo sapiens) (P51787 whole entry, looked up): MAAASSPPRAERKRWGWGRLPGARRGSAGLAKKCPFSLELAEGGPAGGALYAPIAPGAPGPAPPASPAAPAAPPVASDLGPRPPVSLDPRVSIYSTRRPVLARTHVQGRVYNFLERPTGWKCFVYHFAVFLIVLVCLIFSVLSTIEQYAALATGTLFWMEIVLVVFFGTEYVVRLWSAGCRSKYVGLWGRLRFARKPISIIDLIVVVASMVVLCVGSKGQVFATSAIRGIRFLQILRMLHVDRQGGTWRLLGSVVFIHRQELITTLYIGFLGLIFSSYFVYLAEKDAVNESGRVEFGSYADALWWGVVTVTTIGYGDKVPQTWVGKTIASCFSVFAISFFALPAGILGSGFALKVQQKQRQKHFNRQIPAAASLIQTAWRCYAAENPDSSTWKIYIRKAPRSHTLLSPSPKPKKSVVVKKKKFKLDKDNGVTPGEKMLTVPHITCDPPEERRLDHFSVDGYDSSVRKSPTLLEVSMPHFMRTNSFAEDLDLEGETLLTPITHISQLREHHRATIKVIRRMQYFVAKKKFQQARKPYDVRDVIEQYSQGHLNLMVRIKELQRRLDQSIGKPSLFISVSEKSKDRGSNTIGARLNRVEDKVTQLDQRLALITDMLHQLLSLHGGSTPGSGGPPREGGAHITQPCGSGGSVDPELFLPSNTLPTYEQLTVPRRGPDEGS
Sequence of Potassium voltage-gated channel subfamily E member 1 (Homo sapiens) + Potassium voltage-gated channel subfamily KQT member 1 (Homo sapiens) (P51787 whole entry, looked up): as the sequence (P51787 whole entry, looked up) above

`NS(=O)(=O)c1ccc(Sc2ccc3c(c2)CCC3)nc1`: the result in experiment [1], in experiment [3], in experiment [4] and in experiment [5] was inactive. Further, the potentiation in experiment [2] was 22.5% (active).

`O=C(NC1CCCC1)C(c1cccnc1)N(C(=O)c1csnn1)c1ccccc1` (stereo not given): the result in experiment [1], in experiment [3], in experiment [4] and in experiment [5] was inactive. The potentiation in experiment [2] was 27% (active).

As to `Cc1ccc(S(=O)(=O)Nc2cccc3ncccc23)s1`, the result in experiment [1], in experiment [4] and in experiment [5] was inactive. The potentiation in experiment [2] was 19.5% (active); in experiment [3] it was 168% (active).

Turning to `NC(=O)c1ccsc1NC(=O)COC(=O)Cc1ccsc1`, the result in experiment [1], in experiment [3], in experiment [4] and in experiment [5] was inactive. Further, the potentiation in experiment [2] is 182% (active).

As for `Cc1ccc(C(=O)NC(=S)N2CCN(c3cc(C)ccc3C)CC2)cc1`, the outcome in experiment [1], in experiment [3], in experiment [4] and in experiment [5] was inactive. Moreover, the potentiation in experiment [2] is 50% (active).

Take `Oc1c(Cl)cc(Cl)cc1/C=N/NC(=S)NC1CC2C=CC1C2` (stereo not given): the outcome in experiment [1], in experiment [2], in experiment [3], in experiment [4] and in experiment [5] was inactive.

As for `CCCCCCCCN1[C@@H](CC(C)=O)c2cc(C(F)(F)F)ccc2S1(=O)=O`, the result in experiment [1], in experiment [3], in experiment [4] and in experiment [5] was inactive. For the same compound, in experiment [2], the potentiation was 60.5% (active).

For `CCOC(=O)c1c(NC(=O)CN2CCN(C(=O)c3ccco3)CC2)sc2c1CCCC2`, the outcome in experiment [1], in experiment [3], in experiment [4] and in experiment [5] was inactive. In addition, the potentiation in experiment [2] is 39.5% (active).

As for `Cc1ccc(C(=O)NC(=S)N(C)C2CCCCC2)cc1Br`, the result in experiment [1] and in experiment [4] was inactive. Also, the results for the potentiation in experiment [2] and in experiment [3] were 61% (active) and 159% (active), respectively. For the same compound, the activation in experiment [5] was 40.1% (active).

As to `Cc1c(-c2nc(-c3ccncc3)no2)cccc1[N+](=O)[O-]`, the outcome in experiment [1], in experiment [3], in experiment [4] and in experiment [5] was inactive. Besides, the potentiation in experiment [2] was 20% (active).

For `COCc1cc(C)nc(NCCO)c1C#N`, the result in experiment [1], in experiment [2], in experiment [3], in experiment [4] and in experiment [5] was inactive.

With `Cc1cccc(/N=C/c2sc3ccccc3c2O)n1`, the outcome in experiment [1], in experiment [2], in experiment [3], in experiment [4] and in experiment [5] was inactive.

As to `CCOC(=O)COc1cc(-n2c(=S)[nH]c3cc(OC)c(OC)cc3c2=O)c(Cl)cc1Cl`, the result in experiment [1], in experiment [3], in experiment [4] and in experiment [5] was inactive. For the same compound, in experiment [2], the potentiation is 31.5% (active).

Regarding `CN(C)c1cccc(C(=O)N2CCCC(C(=O)c3cc(F)ccc3F)C2)c1` (stereo not given), the outcome in experiment [1], in experiment [2], in experiment [3], in experiment [4] and in experiment [5] was inactive.

Turning to `Cc1ccc2[nH]c(=O)c(CN(CCCN(C)C)C(=S)NCCc3ccccc3)cc2c1`, the outcome in experiment [1], in experiment [2], in experiment [3], in experiment [4] and in experiment [5] was inactive.

For the compound `Cc1ccc(Nc2ccc([N+](=O)[O-])cn2)cc1Cl`, the outcome in experiment [1], in experiment [2], in experiment [4] and in experiment [5] was inactive. Besides, the potentiation in experiment [3] is 144% (active).

As to `COc1ccc(-c2csc(N(CCCN(C)C)C(=O)c3ccccc3C)n2)cc1`, the result in experiment [1], in experiment [2], in experiment [3], in experiment [4] and in experiment [5] was inactive.

`CN(C)CCNc1ncnc2c1sc1nc(N3CCOCC3)c3c(c12)CC(C)(C)SC3`: the result in experiment [1], in experiment [2], in experiment [3], in experiment [4] and in experiment [5] was inactive.

With `CC(C)CNC(=S)NC(=O)c1ccc([N+](=O)[O-])cc1`, the result in experiment [1], in experiment [2], in experiment [3], in experiment [4] and in experiment [5] was inactive.

As to `CCC1CCCCN1CCCNC(=O)CSc1nc2nc(C)c(Cc3ccccc3)c(C)n2n1` (stereo not given), the result in experiment [1], in experiment [2], in experiment [3], in experiment [4] and in experiment [5] was inactive.

On to `CSc1ncc(C(=O)Nc2ccccc2Cl)c(C)n1`, for which the outcome in experiment [1], in experiment [2], in experiment [3], in experiment [4] and in experiment [5] was inactive.

With `O=C(O)CCCN1C(=O)/C(=C/c2ccc(-c3nc4ccccc4s3)o2)SC1=S`, the result in experiment [1], in experiment [4] and in experiment [5] was inactive. For the same compound, the potentiation in experiment [2] was 21.5% (active); in experiment [3] it was 143% (active).

Take `CCOc1ccc(NC(=O)c2ccc(N)cc2)cc1`: the result in experiment [1], in experiment [2], in experiment [3], in experiment [4] and in experiment [5] was inactive.

Consider `CCOC(=O)Cc1csc(NC(=S)NC(=O)c2ccc(Cl)cc2)n1`, for which the result in experiment [1], in experiment [2], in experiment [3], in experiment [4] and in experiment [5] was inactive.

As for `Cc1nc(-c2ccc(NC(=O)Cc3ccccc3)cc2)cs1`, the outcome in experiment [1], in experiment [2], in experiment [3], in experiment [4] and in experiment [5] was inactive.

On to `O=c1oc2ccccc2c(Cl)c1CN1CCCCC1`, for which the result in experiment [1], in experiment [2], in experiment [3], in experiment [4] and in experiment [5] was inactive.

For the compound `C=CCSc1nc2c(c(=O)[nH]1)C(C(C)C)C(C#N)=C(N)O2` (stereo not given), the outcome in experiment [1], in experiment [2], in experiment [3], in experiment [4] and in experiment [5] was inactive.

As to `Cc1cc(-c2cccs2)c(C#N)c(=S)[nH]1`, the result in experiment [1], in experiment [2], in experiment [3], in experiment [4] and in experiment [5] was inactive.

On to `Cc1ccc(-c2nc(=S)c3c(n2Cc2ccco2)CC(C)(C)OC3)cc1`, for which the outcome in experiment [1], in experiment [2], in experiment [3], in experiment [4] and in experiment [5] was inactive.

Regarding `Cn1c(SCC(=O)NC2CC2)nnc1-c1cccs1`, the outcome in experiment [1], in experiment [2], in experiment [3], in experiment [4] and in experiment [5] was inactive.
